# In ChEMBL document CHEMBL1128595, “Synthesis and biological activity of 7-alkylidenecephems” (J Med Chem, 1995):
# Legend:
# Beta-lactamase TEM [1] = molecular target: T1, Beta-lactamase TEM (Escherichia coli, UniProt P62593); experiment: (§1) The concentration of compound to inhibit beta-lactamase was measured on Escherichia coli WC3310; type: functional
# Summary of the method: (§2)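 TEM-2 β-lactamase partially purified from E. coli W3310 (freeze-thaw lysis, DNase, Sephadex G-75 gel filtration). Enzyme preincubated with varied inhibitor in 50 mM phosphate buffer pH 7.2 at 25 °C for 10 min.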
# Beta-lactamase [2] = molecular target: T2, Beta-lactamase (Enterobacter cloacae, UniProt P05364); experiment: The concentration of compound to inhibit beta-lactamase was measured on Enterobacter cloacae SC 12368; type: functional
# T2 sequence (P05364 whole entry): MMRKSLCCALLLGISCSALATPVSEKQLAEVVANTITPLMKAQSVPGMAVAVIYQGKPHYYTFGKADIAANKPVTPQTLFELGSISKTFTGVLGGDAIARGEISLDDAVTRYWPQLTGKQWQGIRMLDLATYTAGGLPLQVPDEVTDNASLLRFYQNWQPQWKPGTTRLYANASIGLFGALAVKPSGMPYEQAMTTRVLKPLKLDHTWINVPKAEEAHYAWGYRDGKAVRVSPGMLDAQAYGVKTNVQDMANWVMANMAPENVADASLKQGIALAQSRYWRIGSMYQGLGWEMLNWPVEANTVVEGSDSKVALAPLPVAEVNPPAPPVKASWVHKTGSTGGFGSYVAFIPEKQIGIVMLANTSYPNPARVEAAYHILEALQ
# Beta-lactamase [3] = molecular target: T2, Beta-lactamase; experiment: The concentration of compound to inhibit beta-lactamase was measured on Enterobacter cloacae P99; type: functional
# [4] = The pseudo second order rate constant of inhibition (k3'') was measured by using Kitz and Wilson method; type: ADME
# Summary of the method: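 Kitz–Wilson analysis with E. cloacae P99 β-lactamase in 50 mM phosphate pH 7.2 at 25 °C. Enzyme incubated with five inhibitor concentrations (assay 2.8 × 10⁻⁸ to 1.4 × 10⁻⁷ M; enzyme 2.56 nM final). Aliquots taken at 30 s intervals over 5 min, diluted into nitrocefin (0.19 mM), absorbance at 482 nm read for 10 s. Reciprocal rate constants plotted against reciprocal inhibitor concentration.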
# Beta-lactamase [5] = molecular target: T2, Beta-lactamase; experiment: The concentration of compound to inhibit Beta-lactamase was measured on Enterobacter cloacae P99; type: functional
# Beta-lactamase TEM [6] = molecular target: T1, Beta-lactamase TEM; experiment: (§3) The concentration of compound to inhibit Beta-lactamase was measured on Escherichia coli WC3310; type: functional
# Summary of the method: as §2, with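 “min. Aliquot then diluted into nitrocefin (the more concentrated standard solution), and hydrolysis rate read at 482 nm.” for “min.”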
# Beta-lactamase [7] = molecular target: T2, Beta-lactamase; experiment: The concentration of compound to inhibit Beta-lactamase was measured on Enterobacter cloacae SC 12368; type: functional
# Beta-lactamase TEM [8] = molecular target: T1, Beta-lactamase TEM; experiment: as §3; type: functional; summary of the method: as §2; remark: listed apart in the source
# Beta-lactamase TEM [9] = molecular target: T1, Beta-lactamase TEM; experiment: as §1; type: functional; remark: listed apart in the source
# Summary of the method: as §2, with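 “min. Aliquot then diluted into nitrocefin (the more concentrated standard solution), and hydrolysis rate read at 482 nm.” for “min.”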
# T1 sequence (P62593 whole entry): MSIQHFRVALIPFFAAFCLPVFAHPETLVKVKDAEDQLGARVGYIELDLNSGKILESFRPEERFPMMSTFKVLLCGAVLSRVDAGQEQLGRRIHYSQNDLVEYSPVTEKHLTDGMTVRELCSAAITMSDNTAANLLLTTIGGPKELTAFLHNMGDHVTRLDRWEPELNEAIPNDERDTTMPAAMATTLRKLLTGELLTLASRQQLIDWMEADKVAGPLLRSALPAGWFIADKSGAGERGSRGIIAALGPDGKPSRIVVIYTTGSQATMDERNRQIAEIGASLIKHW
Compound,IC50 (Beta-lactamase TEM [1]) [µM],IC50 (Beta-lactamase [2]) [µM],IC50 (Beta-lactamase [3]) [µM],IC50 (Beta-lactamase [5]) [µM],IC50 (Beta-lactamase TEM [6]) [µM],IC50 (Beta-lactamase [7]) [µM],also measured
CC(=O)OCC1=C(C(=O)O)N2C(=O)/C(=C/c3ccccc3)[C@H]2S(=O)(=O)C1,> 20,6.8,6.25,,,,
O=C([O-])[C@H]1/C(=C/CO)O[C@@H]2CC(=O)N21.[Na+] [CLAVULANIC ACID (SODIUM)],,,,,,,k3' [4]: 799 L (M min)-1
CC(=O)OCC1=C(C(=O)O)N2C(=O)/C(=C/c3ccccc3)[C@H]2SC1,,,,> 20,> 20,> 20,
CC(=O)OCC1=C(C(=O)O)N2C(=O)/C(=C\Br)[C@H]2SC1,,,,> 20,,> 20,IC50 (Beta-lactamase TEM [8]): > 20 µM
CC(=O)OCC1=C(C(=O)O)N2C(=O)/C(=C/C(=O)OC(C)(C)C)[C@H]2S(=O)(=O)C1,0.005,5.9,7.8,,,,
CC(=O)OCC1=C(C(=O)O)N2C(=O)/C(=C/c3ccccn3)[C@H]2SC1,,,,> 20,> 2,> 20,
CC(=O)OCC1=C(C(=O)O)N2C(=O)/C(=C\c3ccccc3)[C@H]2S(=O)(=O)C1,> 20,> 20,> 20,,,,
CC(=O)OCC1=C(C(=O)O)N2C(=O)C(=C(Cl)Cl)[C@H]2S(=O)(=O)C1,8.3,> 20,> 20,,,,
CC(=O)/C=C1/C(=O)N2C(C(=O)O)=C(COC(C)=O)CS[C@H]12,,,,> 20,> 20,> 20,
C[C@]1(Cn2ccnn2)[C@H](C(=O)[O-])N2C(=O)C[C@H]2S1(=O)=O.[Na+] [TAZOBACTAM SODIUM],,,,,,,k3' [4]: 74000 L (M min)-1
CC(=O)OCC1=C(C(=O)[O-])N2C(=O)/C(=C/c3ccccn3)[C@H]2S(=O)(=O)C1.[Na+],0.8,0.025,0.025,,,,k3' [4]: 5.3e+06 L (M min)-1
CC(=O)OCC1=C(C(=O)O)N2C(=O)C(=C(Br)Br)[C@H]2S(=O)(=O)C1,> 20,> 20,> 20,,,,
CC(=O)OCC1=C(C(=O)[O-])N2C(=O)C(=C=CC(C)(C)C)[C@H]2S(=O)(=O)C1.[Na+],,,,0.13,> 20,0.26,k3' [4]: 1.7e+06 L (M min)-1
CC(=O)OCC1=C(C(=O)O)N2C(=O)/C(=C/CO)[C@H]2S(=O)(=O)C1,,> 20,> 20,,,,IC50 (Beta-lactamase TEM [9]): > 20 µM
CC(=O)OCC1=C(C(=O)O)N2C(=O)/C(=C/C(=O)OC(C)(C)C)[C@H]2SC1,,,,2.5,> 20,> 20,
CC(=O)OCC1=C(C(=O)O)N2C(=O)C(=C(Br)Br)[C@H]2SC1,,,,> 20,> 20,> 20,
CC(=O)OCC1=C(C(=O)O)N2C(=O)C(=C(Cl)Cl)[C@H]2SC1,,,,> 20,> 20,> 20,
CC(=O)OCC1=C(C(=O)O)N2C(=O)/C(=C/C(C)(C)C)[C@H]2SC1,,> 20,> 20,,,,IC50 (Beta-lactamase TEM [9]): > 20 µM
CC(=O)OCC1=C(C(=O)O)N2C(=O)/C(=C\Br)[C@H]2S(=O)(=O)C1,,> 20,> 20,,,,IC50 (Beta-lactamase TEM [9]): > 20 µM
CC(=O)OCC1=C(C(=O)O)N2C(=O)/C(=C/C=O)[C@H]2SC1,,,,8.2,> 20,16.5,
CC(=O)OCC1=C(C(=O)O)N2C(=O)/C(=C/C(C)(C)C)[C@H]2S(=O)(=O)C1,,> 20,> 20,,,,IC50 (Beta-lactamase TEM [9]): > 20 µM
CON(C)C(=O)/C=C1/C(=O)N2C(C(=O)O)=C(COC(C)=O)CS[C@H]12,> 20,> 20,> 20,,,,
